The values that follow come from the array DNA melting data of Ke et al. (doi:10.1101/2024.01.08.574731).

The nature of data set [1]: melting temperature; fluorescence melt of hairpins on a sequencing array, two-state fit, raised by 9.35 °C to match UV melts. The conditions noted are these: sodium 0.088 M. In short, it runs like this:
(§1)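 Melting temperature and folding enthalpy were derived from bootstrapped two-state fits. The fitted temperatures were raised by 9.35 °C to agree with UV melts, and four replicates were combined by inverse variance. The underlying data were Cy3 fluorescence images of library hairpins, with annealed Cy3 and quencher oligos, on a sequenced MiSeq flow cell in 50 mM Na-HEPES pH 8.0, 25 mM NaCl, taken in 2.5 °C steps up to 60 °C, normalised to pre-quench Cy3 and to control constructs.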

Data set [2] is described as follows: folding enthalpy; higher = less favourable; fluorescence melt of hairpins on a sequencing array, two-state fit. The conditions noted are these: sodium 0.088 M. In a few lines:
as §1

GATCCTTATCAGGATC ((((((....)))))): in data set [1], the Tm amounted to 51 °C. Also, the folding enthalpy in data set [2] was -33.2 kcal/mol.
Regarding GAGCGGGGAAACCCGCCC (.(((((....))))).), the Tm in data set [1] worked out at 45.1 °C. Besides, the folding enthalpy in data set [2] was -8.26 kcal/mol.
In the same order, the values of GGACTCGAAAGAGATTCC ((((((....)))..))) are 25.6 °C and -11.3 kcal/mol.
For the sequence GATCGGCCCACCGATC ((((((....)))))), in data set [1], the Tm is 58.2 °C. In addition, in data set [2], the folding enthalpy is -41.5 kcal/mol.
In the same order, the values of GTCAGGGCGAAAGCCGAC (((..(((....)))))) are 48.7 °C and -14.7 kcal/mol.
In the same order, the values of GCCTCGCGAAAGCTAAGC ((.(.((....)).).)) are 25.6 °C and -6.03 kcal/mol.
For GGGCTCCGAAAGGAACCC (((.(((....))).))), in that order: 56.5 °C and -44.1 kcal/mol.
Consider GAGAGGGGAAACCTTCTC ((((.((....)).)))), for which the Tm in data set [1] is 40.3 °C. Moreover, in data set [2], the folding enthalpy is -27.4 kcal/mol.
For GGTCATCGAAAGATCACC (((.(((....))).))), in that order: 35.7 °C and -30.2 kcal/mol.
As to GAATGGGGAAACCCGTTC (((.(((....))).))), the Tm in data set [1] worked out at 48.2 °C. In data set [2], the folding enthalpy is -35.5 kcal/mol.
In the same order, the values of GGAAAACGAAAGTTGTCC (((.(((....))).))) are 44.6 °C and -26.1 kcal/mol.
For GGGTTGGGAAACCGACTC (.((.((....)).)).), in that order: 41.2 °C and -16.3 kcal/mol.
Regarding GTTCAGCGAAAGCTCAAC (((.(((....))).))), the Tm in data set [1] came to 33.2 °C. For the same sequence, in data set [2], the folding enthalpy is -15.4 kcal/mol.
In the same order, the values of GTGAAGACGAAAGTCCAC (((..(((....)))))) are 41.6 °C and -18.4 kcal/mol.
In the case of GGTAGCGAAAGCTAAACC ((((((....)))..))), the Tm in data set [1] amounted to 42.8 °C. Further, the folding enthalpy in data set [2] is -15 kcal/mol.
In the same order, the values of GATCTACATGTAGATC ((((((....)))))) are 52.5 °C and -45.9 kcal/mol.
Consider TTGGGGAAACCCAA (((((....))))), for which the Tm in data set [1] worked out at 43.4 °C. Moreover, the folding enthalpy in data set [2] is -17.4 kcal/mol.
In the same order, the values of CGATCGGAAACGAGGTCG ((((((....)))..))) are 31 °C and -13.5 kcal/mol.
GATCGTATTACGATC ((((((...)))))): the Tm in data set [1] is 57 °C. For the same sequence, the folding enthalpy in data set [2] was -36.1 kcal/mol.
Regarding GATCTCTGTTGAGATC ((((((....)))))), the Tm in data set [1] came out at 54.3 °C. Besides, the folding enthalpy in data set [2] was -41 kcal/mol.
In the same order, the values of GCTAGGGGAAACCCTAGC (((((((....))))))) are 65.9 °C and -44.2 kcal/mol.
For GTTCGCGGAAACGTGGAC ((.(.((....)).).)), in that order: 44.8 °C and -26.9 kcal/mol.
In the case of GGAAGCGGAAACGCCTCC (((.(((....))).))), the Tm in data set [1] was 45.6 °C. The folding enthalpy in data set [2] was -20 kcal/mol.
In the same order, the values of GTGCGGCGAAAGCCACAC (((.(((....))).))) are 62.1 °C and -29.2 kcal/mol.
Regarding GATCCCCTGCGGGATC ((((((....)))))), the Tm in data set [1] came to 58.2 °C. Further, in data set [2], the folding enthalpy was -33.6 kcal/mol.
For the sequence GATCTGAATCCAGATC ((((((....)))))), the Tm in data set [1] stood at 46 °C. In addition, the folding enthalpy in data set [2] was -37.8 kcal/mol.
With GGACATGAAAATGTCC ((((((....)))))), in data set [1], the Tm came out at 61.7 °C. The folding enthalpy in data set [2] is -34.7 kcal/mol.
For GATCTTCCGCAAGATC ((((((....)))))), in that order: 42.5 °C and -35.4 kcal/mol.
In the case of GGGTCTGGAAACAAACCC ((((.((....)).)))), the Tm in data set [1] was determined as 37.9 °C. In data set [2], the folding enthalpy is -31.6 kcal/mol.
For GACAACCGAAAGGTGGTC (((.(((....))).))), in that order: 59.2 °C and -35.3 kcal/mol.
For GATCACTCATGTGATC ((((((....)))))), in that order: 57 °C and -40.5 kcal/mol.
For GACAGCGAAAGCTCTGTC ((((((....)))..))), in that order: 39.6 °C and -15.2 kcal/mol.
With GATCTTCGTAAAGATC ((((((....)))))), the Tm in data set [1] stood at 44.9 °C. In addition, the folding enthalpy in data set [2] is -40.8 kcal/mol.
GGTGTGGGAAACCACGTC (..((((....))))..): in data set [1], the Tm was 39.3 °C. For the same sequence, in data set [2], the folding enthalpy is -13 kcal/mol.
As to GACGCACCGAAAGGTGTC (((..(((....)))))), the Tm in data set [1] stood at 32.1 °C. Further, in data set [2], the folding enthalpy is -8.75 kcal/mol.
As to GCCACATCGAAAGATGGC (((..(((....)))))), the Tm in data set [1] was 45.5 °C. The folding enthalpy in data set [2] is -15.2 kcal/mol.
In the same order, the values of GGGCCGGGAAACCAGCCC ((((.((....)).)))) are 54.3 °C and -49.3 kcal/mol.
